Screening results: PubChem, Sanford-Burnham Center for Chemical Genomics
G6PDH CS: inhibits Leuconostoc G6PDH, flagging false hits in G6PDH-based assays; Purified L. mesenteroides G6PDH, diaphorase/resazurin coupled fluorescence, 45 min; inhibition, % at 5 µM; 200,000 tested, 0.12% active; in the data active = inhibition above about 50%
HKDC1 inh: inhibitors of human hexokinase HKDC1. Q2TB90. recombinant HKDC1, G6PDH/diaphorase resazurin coupled fluorescence. inhibition, % at 20 µM. 340,000 tested, 0.16% active. AID 493160;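 active = inhibition above about 35% when tested at 20 µM, limit read from the data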;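 also: plate controls were DMSO wells with enzyme for no effect and DMSO wells lacking enzyme for full effect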
Target sequence (Q2TB90 whole entry, looked up): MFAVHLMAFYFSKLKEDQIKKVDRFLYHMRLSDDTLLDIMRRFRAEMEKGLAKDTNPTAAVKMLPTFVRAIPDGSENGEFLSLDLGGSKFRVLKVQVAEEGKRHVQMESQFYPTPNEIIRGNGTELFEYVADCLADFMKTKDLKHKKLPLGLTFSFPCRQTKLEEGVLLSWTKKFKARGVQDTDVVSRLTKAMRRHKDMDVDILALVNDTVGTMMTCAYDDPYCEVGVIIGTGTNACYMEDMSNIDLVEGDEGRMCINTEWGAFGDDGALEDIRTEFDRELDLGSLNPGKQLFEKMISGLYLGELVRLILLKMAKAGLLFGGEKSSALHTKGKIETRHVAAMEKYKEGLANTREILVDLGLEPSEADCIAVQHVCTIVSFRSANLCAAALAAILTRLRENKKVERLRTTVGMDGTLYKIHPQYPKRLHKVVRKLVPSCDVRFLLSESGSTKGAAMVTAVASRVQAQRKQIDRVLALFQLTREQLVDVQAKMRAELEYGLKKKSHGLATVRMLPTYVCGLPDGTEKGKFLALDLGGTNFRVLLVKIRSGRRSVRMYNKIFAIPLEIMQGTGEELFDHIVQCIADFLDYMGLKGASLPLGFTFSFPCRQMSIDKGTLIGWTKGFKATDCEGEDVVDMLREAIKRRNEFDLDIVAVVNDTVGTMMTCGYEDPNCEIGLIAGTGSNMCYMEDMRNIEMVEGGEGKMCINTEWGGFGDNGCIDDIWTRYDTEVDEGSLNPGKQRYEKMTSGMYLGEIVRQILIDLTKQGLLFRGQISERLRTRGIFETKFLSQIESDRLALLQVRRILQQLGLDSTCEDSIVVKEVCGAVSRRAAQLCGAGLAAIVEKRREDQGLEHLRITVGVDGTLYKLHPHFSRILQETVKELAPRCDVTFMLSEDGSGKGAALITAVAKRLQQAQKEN
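Material – in-house recombinant HK5 (HKDC1) enzyme · Quantity – HKDC1 at 5 µg/mL · Buffer or medium – pH 8.0 Tris buffer with 10 mM MgCl2 · Reagent – glucose with 1 mM ATP · Dosing – single 20 µM dose · Times – reaction time 90 min, room temperature, protected from light · Technique – resorufin fluorescence at 613 nm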
Diaphorase act: diaphorase activation or chemical reduction counter-screen; 190,000 tested, 0.005% active; Diaphorase/resazurin coupled assay, resorufin fluorescence, 16 min; active compounds read high; 1 = vehicle wells, 0 = NADH-free wells; activation factor at 20 µM;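 active = diaphorase activity raised at least twofold by the compound at 20 µM; inactive = activation factor below 2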
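System – purified diaphorase enzyme from Clostridium kluyveri · Input – enzyme 0.07 U/mL final · Also added – final NADH 0.114 mM, resazurin 0.1 mM · Measured by – fluorescence of resorufin, 544 nm excitation, 590 nm emission · Timing – 16 min enzyme reaction, ambient temperature · Measure – resorufin increase flagging diaphorase activators or reducers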
Diaphorase inh: counter-screen for diaphorase-based assays: diaphorase inhibitors and chemical oxidizers; AID 1217; inhibition, % at 20 µM; 190,000 tested, 0.69% active; diaphorase resazurin-to-resorufin fluorescence, NADH, 16 min; bacterial (C. kluyveri) enzyme, not human;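 active = primary screen inhibition at 20 µM above a set limit, cut at about 50% in these data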;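 also: plate controls were DMSO with full reaction for no effect and wells lacking NADH for full effect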
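System: Diaphorase enzyme from Clostridium kluyveri | Amount: Enzyme working solution with 0.14 U/mL diaphorase | Benchmarks: No-NADH positive control and DMSO neutral control | Signal: Fluorescence of resorufin formed from resazurin, Ex 544/Em 590 nm | Schedule: 16-min room-temperature incubation before reading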
PfGluPho inh: PfG6PD (Plasmodium falciparum) enzyme inhibition; PfGluPho enzyme, NADPH resazurin-diaphorase fluorescence; AID 504690; inhibition, % at 20 µM; 350,000 tested, 0.78% active;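 active = inhibition reaching at least a set limit at 20 µM in the primary screen, cut at about 59% in these data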;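 also: 0% = DMSO wells with substrate and 100% = DMSO wells lacking glucose-6-phosphate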
Numbers without * were called inactive; . = not tested or not shown. Sampled rows, rich in hits. Any-hit rate of the full collection: about 1.2%.

SMILES	G6PDH CS	HKDC1 inh	Diaphorase act	Diaphorase inh	PfGluPho inh
O=C1NC(=S)S/C1=C\c1ccc(SCc2ccco2)o1	13	51*	0.2	81*	26
Cc1ccsc1C=Nc1ccc(O)cc1	34	24	0.6	40	84*
Oc1ccc(-c2csc(-c3ccccc3)n2)cc1O	19	4	0.3	71*	1
O=[N+]([O-])c1cccc(N/N=C/c2cccc(O)c2O)c1	25	12	0.5	52*	58
CCOC(CCNC(=O)c1cn(CCOC)c(=O)c2c1c1ccccc1n2C)OCC	.	5	.	.	6
Cn1nc(C(=O)NNC(=O)c2ccccc2Br)c2ccccc2c1=O	.	-6	.	.	0
N=c1c(C(=O)NCc2ccc(F)cc2)cc2c(=O)n3ccccc3nc2n1Cc1ccco1	-7	6	0.5	51*	24
C[C@@H]1CN([C@H](C)CO)C(=O)c2cc(C#CC3CC3)cnc2O[C@H]1CN(C)S(C)(=O)=O	.	.	.	.	10
O=c1[nH]c(=O)c2nc(-c3ccc(Cl)cc3)cnc2[nH]1	-2	-4	1	2	-17
COc1ccc(S(=O)(=O)N2CCOCC2)cc1NC(=O)CSc1cccc[n+]1[O-]	.	6	.	.	18
CC(CNC(=O)Cn1cnc2c(NCc3ccccc3)ncnc21)c1ccccc1 (stereo unspecified)	.	-3	.	.	-2
CC(/C=C/c1ccco1)=N\NC(=O)CNc1ccc2ccccc2c1	3	13	0.4	56*	40
CCOC(=O)C1CCN(C(=O)Cn2nc(C)n3cccc3c2=O)CC1	.	-2	.	.	8
O=C(N/N=C/c1c(O)n(-c2ccc(Cl)cn2)c(=O)c2ccccc12)c1ccncc1	-1	-10	0.4	59*	-46
CCOC1=C/C(=C/c2c(N)n3nc(-c4ccccc4)sc3nc2=O)C=CC1=O	15	9	0.3	69*	-15
CCC1(c2ccc(F)cc2)NC(=O)N(CC(=O)Nc2ccccc2Cl)C1=O (stereo unspecified)	.	-4	.	.	-2
O=C(O)c1cccc(NS(=O)(=O)c2ccc(-c3ccc(S(=O)(=O)Nc4cccc(C(=O)O)c4)cc3)cc2)c1	0	0	0.5	51*	-39
Cc1ncc([N+](=O)[O-])n1CC(=O)Nc1ccc(Br)cc1	.	0	.	.	-10
Oc1ccc(/C=N/Nc2nc(N3CCCC3)nc(N3CCCC3)n2)cc1O	28	1	0.3	72*	21
CC(C)(Oc1ccc(Cl)cc1)C(=O)NNC(=O)c1ccc(Br)o1	.	4	.	.	-7
COc1cc(C(=S)N2CCN(c3ccccc3Cl)CC2)cc(O)c1O	11	0	0.4	61*	26
CC12CCC(C(=O)N(CSC(=S)N/N=C\c3ccccc3O)C1=O)C2(C)C (stereo unspecified)	5	-26	0.4	57*	-31
COc1cccc(Nc2ccccc2C(=O)O)c1	4	-2	0.8	16	-18
CN1CCN(c2cc(N3CCN(C(=O)c4ccco4)CC3)c3c4c(onc24)-c2ccccc2C3=O)CC1	.	21	.	.	74*
CCOc1ccc(C2Nc3cccc4cccc(c34)N2)cc1OC	13	4	0.3	65*	54
SMILES	G6PDH CS	HKDC1 inh	Diaphorase act	Diaphorase inh	PfGluPho inh
CCn1cc(C(=O)N2CCN(c3ccc(OC)cc3)CC2)c(=O)c2cc(S(=O)(=O)N3CCOCC3)ccc21	.	3	.	.	10
C/C(CC(=O)Nc1c(C)cc(C)cc1C)=N\NC(=O)Cc1ccccc1	.	-6	.	.	-21
O=C1NN(c2ccccc2)C(=O)/C1=C\c1ccc(-c2cc([N+](=O)[O-])ccc2O)o1	15	8	0.2	80*	0
COc1ccc(CC(=O)OCC(=O)Nc2ccc3c(c2)OCO3)cc1	-3	-5	0.9	6	1
Nc1ccc2nn(-c3ccccc3)nc2c1	32	8	0.4	60*	-18
O=C(N/N=C\c1ccc(-c2ccccc2[N+](=O)[O-])o1)C1COc2ccccc2O1 (stereo unspecified)	-12	-1	0.6	39	8
Nc1cc2nn(-c3ccccc3)nc2cc1Cl	55*	22	0.2	81*	5
CC(C)(C)C1=CC(=O)C(N2CCOCC2)=CC1=O	55*	14	0.7	32	50
O=C(COc1ccccc1/C=C\c1nc(O)c([N+](=O)[O-])c(=O)[nH]1)Nc1ccccc1	10	33	0.3	72*	5
Cn1c(/N=C/c2c(O)ccc3ccccc23)nc2ccccc21	12	54*	0.2	77*	76*
COc1ccc(Br)cc1CNc1ccc2[nH]c(=O)[nH]c2c1	-3	-11	0.6	44	37
Cc1cc2cc(CCNC(=O)C(=O)c3c[nH]c4ccccc34)c(=O)[nH]c2cc1C	1	27	0.3	70*	27
Cc1ccc(OCCNC(=O)c2ccc(NC(=O)CC3SC(N4CCCC4)=NC3=O)cc2)cc1 (stereo unspecified)	.	-2	.	.	10
COC1=C(N)C(=O)c2nc(-c3nc(C(=O)O)c(C)c(-c4ccc(OC)c(OC)c4O)c3N)ccc2C1=O	56*	4	0.3	68*	93*
CCOC(=O)c1cc(-c2ccc(/C=C3/C(=O)NC(=O)C(C#N)=C3C)o2)ccc1Cl	29	15	0.6	40	45
CCOC(=O)c1c(NC(=O)C2C3CCC(O3)C2C(=O)O)sc(C)c1-c1ccc(C)cc1 (stereo unspecified)	-1	-1	0.5	52*	-46
O=c1c(Cl)c(O)c2cccc3c4ccccc4n1c23	3	20	0.5	52*	16
COc1ccc(S(=O)(=O)Nc2cc(Sc3ncn[nH]3)c(O)c3ccccc23)cc1	54*	.	0.8	20	.
CCOC(=O)N/N=C(/c1ccccc1)C1CCCCC1	-3	14	1	4	-12
COc1cc2c(cc1OC)-c1cc3ccc4c(c3c[n+]1CC2)OCO4	52*	16	0.9	8	27
Cc1ccc(-n2c(=S)[nH]c3c(oc4ccccc43)c2=O)cc1	14	11	0.3	66*	11
CCCC(C)c1nnc(NC(=O)CCS(=O)(=O)c2ccccc2)s1 (stereo unspecified)	.	-16	.	.	75*
COc1ccc(NC(=O)CSc2nc3ccsc3c(=O)n2CCCCCC(=O)O)cc1	-7	-7	0.9	10	-9
O=C(NC1CCCCC1)Oc1cccc2ccccc12	52*	4	0.7	28	0
O=C(COC(=O)c1ccccc1Cl)NC1CCCCCC1	.	-5	.	.	8
O=C(NCCO)C(=O)Nc1cc2c3c(c1)CCN3C(=O)CC2	.	-3	.	.	-2
N#Cc1ccc(C(=O)N(Cc2ccco2)c2c(N)n(Cc3ccccc3)c(=O)[nH]c2=O)cc1	.	0	.	.	10
Fc1ccc(NC(=S)Nc2cccc3cnccc23)cc1	51*	17	0.6	44	32
Oc1cccc(/C=N/NC(=S)Nc2cccnc2)c1O	51*	-1	0.4	60*	19
